Assay results as given in ChEMBL document CHEMBL2169769, “Synthesis and biological characterization of protease-activated prodrugs of doxazolidine” (J Med Chem, 2012).
pIC50: −log10 of the molar value.

Experiments:
[1] = Prodrug conversion assessed as release dozax at 50 uM at pH 7.4 in PBS buffer in presence of human plasmin after 2 hrs by RP-HPLC; format: ADME; details: pH 7.4, 2 h
Outline: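 50 µM prodrug with 1.2 µg/mL human plasmin in PBS pH 7.4 at 37 °C. Samples taken over time, ethanol-quenched, analysed by RP-HPLC at 480 nm for prodrug and dox; repeated runs fit to single-exponential association model.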

HEK-293T [2] = assay: Cytotoxicity against human HEK293T cells incubated for 24 hrs measured after 5 day; format: cell-based
Outline: (§1)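 Cells seeded 1000/well, adhered overnight, then serum-free medium with or without plasmin, trypsin, cathepsin B or papain (0.2 U/well), aprotinin (5 µM) or protease inhibitor cocktail (1X). Prodrug 2000–1 nM final, 24 h; then complete medium up to 5 days or control 80% confluence. Formalin fixed, crystal violet, A582; % of control fit to variable-slope sigmoid for IC50.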

BXPC-3 [3] = assay: Cytotoxicity against human BxPC3 cells incubated for 24 hrs measured after 5 days in presence of 0.2 U human plasmin; format: functional, cell-based; outline: as §1
Homo sapiens [4] = organism: Homo sapiens; assay: Selectivity ratio of Kcat of human plasmin to Kcat of human cathepsin B
Outline: (§2)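 Michaelis–Menten kinetics with human enzymes and substrate at 10–400 µM, 37 °C. Plasmin: 0.2 U in PBS pH 7.4 for 4 min. Cathepsin B: 0.08 U in PBS with 10 mM N-acetylcysteine, pH 6.5, for 20 min. Quenched with ethanol, held at −20 °C ≥2 h, centrifuged. Dox release read by RP-HPLC at 480 nm. Rates (µM/min) fit by non-linear least squares; triplicate.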

MIA PaCa-2 [5] = assay: Cytotoxicity against human MIAPaCa2 cells incubated for 24 hrs measured after 5 days; format: functional, cell-based; outline: as §1
[6] = target: Cathepsin B (Homo sapiens) (UniProt P07858); assay: Activity of human cathepsin B assessed as compound hydrolysis measuring enzyme specific activity at 50 uM at pH 6.5 in PBS buffer containing 10 mM N-acetylcysteine by RP-HPLC
Outline: (§3)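 Specific activity from hydrolysis time courses at 37 °C with 50 µM substrate. Plasmin in PBS pH 7.4; cathepsin B diluted two-fold in PBS-NAC, reacted in PBS-NAC (10 mM N-acetylcysteine) pH 6.5. Ethanol-quenched aliquots, protein precipitated at −20 °C, RP-HPLC at 480 nm tracking dox release. Linear least-squares slope used; 1 U = 1 µM substrate hydrolysed per min.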

SHP77 [7] = assay: Cytotoxicity against human doxorubicin-resistant SHP77 cells incubated for 24 hrs measured after 5 days; format: functional, cell-based; outline: as §1
BXPC-3 [8] = assay: Cytotoxicity against human BxPC3 cells incubated for 24 hrs measured after 5 days; format: functional, cell-based; outline: as §1
MIA PaCa-2 [9] = assay: Cytotoxicity against human MIAPaCa2 cells incubated for 24 hrs measured after 5 days in presence of 0.2 U trypsin; format: functional, cell-based; outline: as §1
SHP77 [10] = assay: Cytotoxicity against doxorubicin-resistant human SHP77 cells incubated for 24 hrs measured after 5 days in presence of 0.2 U human plasmin; format: functional, cell-based; outline: as §1
[11] = target: Plasminogen (Homo sapiens) (UniProt P00747); assay: Activity of human plasmin assessed as enzyme catalytic efficiency for compound hydrolysis at 50 uM at pH 7.4 in PBS buffer by RP-HPLC
Chain of Plasminogen (Homo sapiens) (P00747 97-580 limits assumed): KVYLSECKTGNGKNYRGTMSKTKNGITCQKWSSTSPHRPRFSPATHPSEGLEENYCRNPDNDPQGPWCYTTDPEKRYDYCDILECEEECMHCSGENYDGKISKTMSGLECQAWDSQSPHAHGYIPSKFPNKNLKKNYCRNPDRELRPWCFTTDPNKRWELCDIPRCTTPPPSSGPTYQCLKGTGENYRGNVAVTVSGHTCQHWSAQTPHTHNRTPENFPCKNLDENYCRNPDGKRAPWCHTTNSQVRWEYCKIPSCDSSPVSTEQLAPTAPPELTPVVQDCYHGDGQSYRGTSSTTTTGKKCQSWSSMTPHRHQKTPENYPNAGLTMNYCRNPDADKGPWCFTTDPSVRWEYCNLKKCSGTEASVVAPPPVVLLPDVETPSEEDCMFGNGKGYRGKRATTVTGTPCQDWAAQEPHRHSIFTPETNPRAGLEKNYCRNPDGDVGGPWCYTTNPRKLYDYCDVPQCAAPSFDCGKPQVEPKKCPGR
Chain of Plasminogen (Homo sapiens) (P00747 581-810 limits assumed): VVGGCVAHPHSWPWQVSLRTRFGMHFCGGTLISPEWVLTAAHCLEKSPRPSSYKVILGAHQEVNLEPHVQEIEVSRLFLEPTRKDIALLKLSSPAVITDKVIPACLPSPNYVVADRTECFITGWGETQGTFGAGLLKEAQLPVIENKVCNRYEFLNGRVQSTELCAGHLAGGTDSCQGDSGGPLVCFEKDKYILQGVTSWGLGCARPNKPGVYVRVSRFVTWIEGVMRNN
Outline: (§4)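 Michaelis-Menten kinetics, substrate 10–400 µM at 37 °C. Plasmin: 0.2 U, PBS pH 7.4, 4 min. Cathepsin B: 0.08 U, PBS-NAC pH 6.5, 20 min. Quenched with equal volume ethanol, −20 °C ≥2 h, centrifuged, supernatant RP-HPLC at 480 nm. Rates (µM/min) fit by non-linear least squares; triplicates.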

[12] = target: Cathepsin B (Homo sapiens) (UniProt P07858); assay: Activity of human cathepsin B assessed as enzyme catalytic efficiency for compound hydrolysis at 50 uM at pH 6.5 in PBS buffer containing 10 mM N-acetylcysteine by RP-HPLC; outline: as §4
[13] = Prodrug conversion assessed as release dozax at 50 uM at pH 7.4 in PBS buffer in absence of human plasmin after 24 hrs by RP-HPLC; format: ADME; details: pH 7.4, 24 h
Outline: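 Enzyme-free control: 50 µM prodrug in PBS at 37 °C over 24 h, RP-HPLC monitoring dox at 480 nm.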

HEK-293T [14] = assay: Cytotoxicity against human HEK293T cells incubated for 24 hrs measured after 5 days in presence of 0.2 U human plasmin; format: cell-based; outline: as §1
MIA PaCa-2 [15] = assay: Drug uptake in human MIAPaCa2 cells increase in compound uptake-induced anthracycline fluorescence in presence of plasmin at 0.5 uM after 4 to 5 hrs by flow cytometry relative to untreated control; format: ADME, cell-based; details: mia paca-2, 0.5 µM
Outline: (§5)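 MCF-7 or MiaPaCa-2 plated 250,000/well, adhered overnight, switched to serum-free medium with 0.5 µM prodrug alone or plus 0.2 U human plasmin (final) for up to 5 h. Trypsinised cells read by flow cytometry (FL3) for anthracycline fluorescence; mean values expressed as fold over untreated cells.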

[16] = Cytotoxicity against human L3.6PL cells incubated for 24 hrs measured after 5 day; format: functional, cell-based; outline: as §1
[17] = Cytotoxicity against doxorubicin-resistant human NCI-ADR-RES.cells incubated for 24 hrs measured after 5 days in presence of 0.2 U human plasmin; format: functional, cell-based; outline: as §1
MCF7 [18] = assay: Cytotoxicity against human MCF7 cells incubated for 24 hrs measured after 5 days; format: functional, cell-based; outline: as §1
Plasma = assay: Stability in human plasma assessed as doxorubicin production at 50 uM incubated over 24 hrs by RP-HPLC; format: ADME, cell-free
Outline: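 Prodrug diluted to 50 µM final in undiluted plasma from healthy human donors, 37 °C for 24 h. Aliquots at 0.25, 1, 3, 8, 12 and 24 h were quenched with equal-volume ethanol and held at −20 °C overnight; protein was spun out. Supernatant run on RP-HPLC; percent prodrug and dox taken from relative 480 nm absorbance, counting all 480 nm species; triplicate.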

MCF7 [19] = assay: Cytotoxicity against human MCF7 cells incubated for 24 hrs measured after 5 days in presence of 0.2 U cathepsin B; format: functional, cell-based; outline: as §1
[20] = Cytotoxicity against human L3.5.cells incubated for 24 hrs measured after 5 days in presence of 0.2 U human plasmin; format: functional, cell-based; outline: as §1
[21] = Cytotoxicity against human L3.6PL cells incubated for 24 hrs measured after 5 days in presence of 0.2 U human plasmin; format: functional, cell-based; outline: as §1
Homo sapiens [22] = organism: Homo sapiens; assay: Selectivity ratio of catalytic efficiency of human plasmin to catalytic efficiency of human cathepsin B; outline: as §2
[23] = target: Plasminogen (Homo sapiens) (UniProt P00747); assay: Activity of human plasmin assessed as compound hydrolysis measuring enzyme specific activity at 50 uM at pH 7.4 in PBS buffer by RP-HPLC; outline: as §3
MIA PaCa-2 [24] = assay: Cytotoxicity against human MIAPaCa2 cells incubated for 24 hrs measured after 5 days in presence of 5 uM aprotinin; format: functional, cell-based; outline: as §1
MCF7 [25] = assay: Cytotoxicity against human MCF7 cells incubated for 24 hrs measured after 5 days in presence of complete protease inhibitor cocktail; format: functional, cell-based; outline: as §1
MCF7 [26] = assay: Drug uptake in human MCF7 cells increase in compound uptake-induced anthracycline fluorescence in presence of plasmin at 0.5 uM after 4 to 5 hrs by flow cytometry relative to untreated control; format: ADME, cell-based; details: mcf7, 0.5 µM; outline: as §5
[27] = Cytotoxicity against human L3.5 cells incubated for 24 hrs measured after 5 day; format: functional, cell-based; outline: as §1

## COc1cccc2c1C(=O)c1c(O)c3c(c(O)c1C2=O)C[C@@](O)(C(=O)CO)C[C@@H]3O[C@H]1C[C@H]2[C@H](OCN2C(=O)OCc2ccc(NC(=O)[C@H](CCCCN)NC(=O)[C@H](Cc3ccccc3)NC(=O)[C@@H](C)NC(=O)CNC(C)=O)cc2)[C@H](C)O1.O=P(O)(O)O
[1]
  Drug metabolism: Active
HEK-293T [2]
  pIC50: 6.70
BXPC-3 [3]
  pIC50: 7.40
Homo sapiens [4]
  Ratio: 5
MIA PaCa-2 [5]
  pIC50: 6.60
[6]
  Activity: 1040 U/mg
SHP77 [7]
  pIC50: 5.80
BXPC-3 [8]
  pIC50: 6.00
MIA PaCa-2 [9]
  pIC50: 7.58
SHP77 [10]
  pIC50: 7.53
[11]
  Activity: 1.43 ×10⁴ /M/s
[12]
  Activity: 4.59 ×10³ /M/s
[13]
  Stability: Stable
HEK-293T [14]
  pIC50: 8.52
MIA PaCa-2 [15]
  fold change (FC): 7
[16]
  pIC50: 6.50
[17]
  pIC50: 7.93
MCF7 [18]
  pIC50: 6.70
Plasma
  Stability: Stable
MCF7 [19]
  pIC50: 6.92
[20]
  pIC50: 8.58
[21]
  pIC50: 8.50
Homo sapiens [22]
  Ratio: > 3
[23]
  Activity: 1940 U/mg
MIA PaCa-2 [24]
  pIC50: 6.55
MCF7 [25]
  pIC50: 6.60
MCF7 [26]
  fold change (FC): 7
[27]
  pIC50: 6.65
